Broadly, the MIC is the least concentration at which growth counts as inhibited. Higher therefore signals a need for much substance.

The test system of assay [1] is Staphylococcus aureus. In words: Antimicrobial activity against methicillin-resistant Staphylococcus aureus BK2529 by Etest. Format: functional. The gist of the method: (§1)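 Etest (manufacturer's method) and population analysis: overnight cultures serially diluted and plated on TSA with increasing oxacillin or BPR, CFU counted after 48 h at 37°C. Colonies from subpopulations growing at high oxacillin or BPR were picked, restreaked on antibiotic-free TSA for three passages, then retested by population analysis.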

For assay [2], the system named is Staphylococcus aureus. In words: Antimicrobial activity against methicillin-resistant Staphylococcus aureus HAR22 by Etest. Format: functional. The gist of the method:
as §1

The subject of assay [3] is Staphylococcus aureus. In words: Antimicrobial activity against methicillin-resistant Staphylococcus aureus HU25 by Etest. Format: functional. The gist of the method: as §1
For assay [4], the system named is Staphylococcus aureus. The assay can be described thus: Antimicrobial activity against methicillin-resistant Staphylococcus aureus HPV107 assessed as concentration required for bacterial subpopulation growth. Format: functional. The method in brief: as §1
Assay [5] concerns Staphylococcus aureus. In words: Antimicrobial activity against methicillin-resistant Staphylococcus aureus HDE288 assessed as concentration required for bacterial subpopulation growth. Format: functional. The gist of the method:
as §1

Assay [6] relates to Staphylococcus aureus. In words: Antimicrobial activity against methicillin-resistant Staphylococcus aureus BK2529 assessed as concentration required for bacterial subpopulation growth. Format: functional. The gist of the method: as §1
In assay [7] the test system is Staphylococcus aureus. In words: Antimicrobial activity against methicillin-resistant Staphylococcus aureus HAR24 assessed as concentration required for bacterial subpopulation growth. Format: functional. The method in brief: as §1
Assay [8] concerns Staphylococcus aureus. In words: Antimicrobial activity against methicillin-resistant Staphylococcus aureus HAR22 assessed as concentration required for bacterial subpopulation growth. Format: functional. The gist of the method:
as §1

Assay [9] concerns Staphylococcus aureus. The assay can be described thus: Antimicrobial activity against methicillin-resistant Staphylococcus aureus USA300 assessed as concentration required for bacterial subpopulation growth. Format: functional. The method in brief:
as §1

The test system of assay [10] is Staphylococcus aureus. In words: Antimicrobial activity against methicillin-resistant Staphylococcus aureus USA300 assessed as concentration required for minimum inhibition of oxacillin-resistant subpopulation growth by Etest. Format: functional. The gist of the method: as §1
The subject of assay [11] is Staphylococcus aureus. In words: Antimicrobial activity against methicillin-resistant Staphylococcus aureus E2125 assessed as concentration required for minimum inhibition of BRP-resistant subpopulation growth by Etest. Format: functional. The gist of the method: as §1
The subject of assay [12] is Staphylococcus aureus. In words: Antimicrobial activity against methicillin-resistant Staphylococcus aureus HPV107 assessed as concentration required for minimum inhibition of BRP-resistant subpopulation growth by Etest. Format: functional. The method in brief:
as §1

In assay [13] the test system is Staphylococcus aureus. In words: Antimicrobial activity against methicillin-resistant Staphylococcus aureus BK2529 assessed as concentration required for minimum inhibition of BRP-resistant subpopulation growth by Etest. Format: functional. The gist of the method:
as §1

For assay [14], the system named is Staphylococcus aureus. In words: Antimicrobial activity against methicillin-resistant Staphylococcus aureus COL assessed as concentration required for minimum inhibition of BRP-resistant subpopulation growth. Format: functional. The gist of the method: as §1
The subject of assay [15] is Staphylococcus aureus. In words: Antimicrobial activity against methicillin-resistant Staphylococcus aureus HU25 assessed as concentration required for minimum inhibition of BRP-resistant subpopulation growth. Format: functional. The method in brief:
as §1

For assay [16], the system named is Staphylococcus aureus. In words: Antimicrobial activity against vancomycin-intermediate Staphylococcus aureus JH9 obtained from bacteremic patient by Etest. Format: functional. The gist of the method: (§2)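 Etest and population analysis: overnight cultures plated on TSA with increasing vancomycin, oxacillin or BPR, CFU counted after 48 h at 37°C. For VRSA strains, vancomycin plates also run with constant 1 µg/ml BPR. Vancomycin Etest read after overnight 37°C incubation on TSA with or without 1 µg/ml BPR.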

For assay [17], the system named is Staphylococcus aureus. In words: Antimicrobial activity against oxacillin-resistant Staphylococcus aureus COLVA harboring Tn1546 transposon by Etest. Format: functional. The gist of the method: as §2
Assay [18] has as its target T1, Penicillin-binding protein 4 (Staphylococcus aureus (strain COL)) (UniProt A0A0H2WY27).
T1 sequence (whole entry): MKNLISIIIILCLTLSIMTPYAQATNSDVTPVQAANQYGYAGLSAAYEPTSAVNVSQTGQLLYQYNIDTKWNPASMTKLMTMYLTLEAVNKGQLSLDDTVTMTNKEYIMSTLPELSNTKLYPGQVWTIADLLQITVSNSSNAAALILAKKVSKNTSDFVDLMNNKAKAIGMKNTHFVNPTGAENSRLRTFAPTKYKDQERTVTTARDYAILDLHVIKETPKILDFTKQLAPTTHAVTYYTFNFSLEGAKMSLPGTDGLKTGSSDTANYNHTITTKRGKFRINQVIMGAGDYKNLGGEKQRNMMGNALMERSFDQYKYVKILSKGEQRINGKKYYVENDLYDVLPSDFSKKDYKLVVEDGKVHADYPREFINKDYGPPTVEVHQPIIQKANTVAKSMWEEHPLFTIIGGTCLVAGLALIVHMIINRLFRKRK
The assay can be described thus: Displacement of benzyl-[14C]penicillin from Staphylococcus aureus PBP4 by in vitro competitive assay. The following applies: Staphylococcus aureus subsp. aureus COL. The method in brief:
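Membranes came from late-exponential cells of RU130, a PBP 2 insertional mutant of COL. Samples of 150 µg protein were preincubated with increasing drug concentrations for 10 min at 30°C, then labeled with benzyl[14C]penicillin at 20 µg/ml for 10 min at 37°C. The reaction was stopped with excess unlabeled benzylpenicillin in SDS. Read-out was SDS-PAGE with phosphor-screen exposure for 2 weeks.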

Converted amounts (≈) assume the structure as drawn. The source made the active and inactive calls. No cut-off for these calls is given here.

Regarding `Nc1nc(/C(=N/O)C(=O)N[C@@H]2C(=O)N3C(C(=O)O)=C(/C=C4\CCN([C@@H]5CCNC5)C4=O)CS[C@H]23)ns1` [CEFTOBIPROLE], the MIC is 1.5 µg/mL (≈ 2.81 µM) in assay [1]; 0.8 µg/mL (≈ 1.5 µM) in [2]; 3 µg/mL (≈ 5.61 µM) in assay [3]; 0.8 µg/mL (≈ 1.5 µM) in assay [16]; 1.5 µg/mL (≈ 2.81 µM) in assay [17]. The Activity came out at 3 µg/mL in [4]; 3 µg/mL in [5]; 3 µg/mL in assay [6]; 3 µg/mL in assay [7]; 1.5 µg/mL in assay [8]; 1.5 µg/mL in [9]. Besides, the Activity was 1.5 µg/mL in [10]; 1.5 µg/mL in [11]; 0.8 µg/mL in assay [12]; 1.5 µg/mL in [13]; 3 µg/mL in [14]; 3 µg/mL in [15]. Moreover, the outcome in assay [18] was Active.
